The target in assay [1] is Huntingtin (Homo sapiens) (UniProt P42858). Kind of assay: Inhibition of huntingtin-mediated toxicity in yeast transfected with human huntingtin by spotting assay.
Assay [2] concerns the target Alpha-synuclein (Homo sapiens) (UniProt P37840). Kind of assay: Inhibition of alpha-synuclein-mediated toxicity in yeast transfected with human alpha-synuclein by spotting assay. Summed up:
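Haploid W303 IntTox strain carrying integrated GAL1-driven human α-syn-YFP, transformed with CP plasmids by lithium acetate heat shock. At least three independent transformants tested. Cells serially diluted and plated on galactose medium to induce α-syn, then growth scored.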

Assay [3] shares this target. The assay is described as follows: Inhibition of human alpha-synuclein-mediated accumulation of stalled vesicle pools in yeast transfected with human alpha-synuclein after 8 to 12 hrs by electron microscopy.
Assay [4] has the same target. The assay is described as follows: Inhibition of alpha-synuclein-mediated dopaminergic neurodegeneration in Caenorhabditis elegans transfected with human alpha-synuclein. Summed up: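 Age-synchronized transgenic worms expressing α-syn and GFP from the Pdat-1 promoter in DA neurons, with extrachromosomal mCP arrays; three independent lines per strain. Six anterior DA neurons (4 CEP, 2 ADE) scored at day 7 on 2% agarose pads with 2 mM levamisole, by epifluorescence. An animal with any dendrite, axon or cell body loss counted as degenerating. 30 worms per trial, three trials per line.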

Another assay relates to Saccharomyces cerevisiae. The assay is described as follows: Effect on lacZ expression in yeast after 36 to 48 hrs by Gal1 reporter gene assay. Format: functional, organism-based. In short, it runs like this:
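GAL1::LacZ yeast (freshly integrated) grown on galactose plates; single colonies picked at 36–48 h, washed, normalized to OD600 0.4–0.8. CPRG substrate buffer (100 mM HEPES pH 7.25, 150 mM NaCl, 0.5% SDS, 0.75 mg/mL CPRG) added, shaken 30–120 min at room temperature. Absorbance read at 578 nm and corrected for yeast optical density.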
On the technique in general: In a reporter assay the amount or activity of a reporter protein is the signal.

The source made the active and inactive calls. The calls are words filed in the database; no cut-off is given here. Bridge positions count the residues as written; N and C are the ends. Peptide text beside a SMILES is read from it.

Huntingtin (Homo sapiens), sequence (P42858 whole entry): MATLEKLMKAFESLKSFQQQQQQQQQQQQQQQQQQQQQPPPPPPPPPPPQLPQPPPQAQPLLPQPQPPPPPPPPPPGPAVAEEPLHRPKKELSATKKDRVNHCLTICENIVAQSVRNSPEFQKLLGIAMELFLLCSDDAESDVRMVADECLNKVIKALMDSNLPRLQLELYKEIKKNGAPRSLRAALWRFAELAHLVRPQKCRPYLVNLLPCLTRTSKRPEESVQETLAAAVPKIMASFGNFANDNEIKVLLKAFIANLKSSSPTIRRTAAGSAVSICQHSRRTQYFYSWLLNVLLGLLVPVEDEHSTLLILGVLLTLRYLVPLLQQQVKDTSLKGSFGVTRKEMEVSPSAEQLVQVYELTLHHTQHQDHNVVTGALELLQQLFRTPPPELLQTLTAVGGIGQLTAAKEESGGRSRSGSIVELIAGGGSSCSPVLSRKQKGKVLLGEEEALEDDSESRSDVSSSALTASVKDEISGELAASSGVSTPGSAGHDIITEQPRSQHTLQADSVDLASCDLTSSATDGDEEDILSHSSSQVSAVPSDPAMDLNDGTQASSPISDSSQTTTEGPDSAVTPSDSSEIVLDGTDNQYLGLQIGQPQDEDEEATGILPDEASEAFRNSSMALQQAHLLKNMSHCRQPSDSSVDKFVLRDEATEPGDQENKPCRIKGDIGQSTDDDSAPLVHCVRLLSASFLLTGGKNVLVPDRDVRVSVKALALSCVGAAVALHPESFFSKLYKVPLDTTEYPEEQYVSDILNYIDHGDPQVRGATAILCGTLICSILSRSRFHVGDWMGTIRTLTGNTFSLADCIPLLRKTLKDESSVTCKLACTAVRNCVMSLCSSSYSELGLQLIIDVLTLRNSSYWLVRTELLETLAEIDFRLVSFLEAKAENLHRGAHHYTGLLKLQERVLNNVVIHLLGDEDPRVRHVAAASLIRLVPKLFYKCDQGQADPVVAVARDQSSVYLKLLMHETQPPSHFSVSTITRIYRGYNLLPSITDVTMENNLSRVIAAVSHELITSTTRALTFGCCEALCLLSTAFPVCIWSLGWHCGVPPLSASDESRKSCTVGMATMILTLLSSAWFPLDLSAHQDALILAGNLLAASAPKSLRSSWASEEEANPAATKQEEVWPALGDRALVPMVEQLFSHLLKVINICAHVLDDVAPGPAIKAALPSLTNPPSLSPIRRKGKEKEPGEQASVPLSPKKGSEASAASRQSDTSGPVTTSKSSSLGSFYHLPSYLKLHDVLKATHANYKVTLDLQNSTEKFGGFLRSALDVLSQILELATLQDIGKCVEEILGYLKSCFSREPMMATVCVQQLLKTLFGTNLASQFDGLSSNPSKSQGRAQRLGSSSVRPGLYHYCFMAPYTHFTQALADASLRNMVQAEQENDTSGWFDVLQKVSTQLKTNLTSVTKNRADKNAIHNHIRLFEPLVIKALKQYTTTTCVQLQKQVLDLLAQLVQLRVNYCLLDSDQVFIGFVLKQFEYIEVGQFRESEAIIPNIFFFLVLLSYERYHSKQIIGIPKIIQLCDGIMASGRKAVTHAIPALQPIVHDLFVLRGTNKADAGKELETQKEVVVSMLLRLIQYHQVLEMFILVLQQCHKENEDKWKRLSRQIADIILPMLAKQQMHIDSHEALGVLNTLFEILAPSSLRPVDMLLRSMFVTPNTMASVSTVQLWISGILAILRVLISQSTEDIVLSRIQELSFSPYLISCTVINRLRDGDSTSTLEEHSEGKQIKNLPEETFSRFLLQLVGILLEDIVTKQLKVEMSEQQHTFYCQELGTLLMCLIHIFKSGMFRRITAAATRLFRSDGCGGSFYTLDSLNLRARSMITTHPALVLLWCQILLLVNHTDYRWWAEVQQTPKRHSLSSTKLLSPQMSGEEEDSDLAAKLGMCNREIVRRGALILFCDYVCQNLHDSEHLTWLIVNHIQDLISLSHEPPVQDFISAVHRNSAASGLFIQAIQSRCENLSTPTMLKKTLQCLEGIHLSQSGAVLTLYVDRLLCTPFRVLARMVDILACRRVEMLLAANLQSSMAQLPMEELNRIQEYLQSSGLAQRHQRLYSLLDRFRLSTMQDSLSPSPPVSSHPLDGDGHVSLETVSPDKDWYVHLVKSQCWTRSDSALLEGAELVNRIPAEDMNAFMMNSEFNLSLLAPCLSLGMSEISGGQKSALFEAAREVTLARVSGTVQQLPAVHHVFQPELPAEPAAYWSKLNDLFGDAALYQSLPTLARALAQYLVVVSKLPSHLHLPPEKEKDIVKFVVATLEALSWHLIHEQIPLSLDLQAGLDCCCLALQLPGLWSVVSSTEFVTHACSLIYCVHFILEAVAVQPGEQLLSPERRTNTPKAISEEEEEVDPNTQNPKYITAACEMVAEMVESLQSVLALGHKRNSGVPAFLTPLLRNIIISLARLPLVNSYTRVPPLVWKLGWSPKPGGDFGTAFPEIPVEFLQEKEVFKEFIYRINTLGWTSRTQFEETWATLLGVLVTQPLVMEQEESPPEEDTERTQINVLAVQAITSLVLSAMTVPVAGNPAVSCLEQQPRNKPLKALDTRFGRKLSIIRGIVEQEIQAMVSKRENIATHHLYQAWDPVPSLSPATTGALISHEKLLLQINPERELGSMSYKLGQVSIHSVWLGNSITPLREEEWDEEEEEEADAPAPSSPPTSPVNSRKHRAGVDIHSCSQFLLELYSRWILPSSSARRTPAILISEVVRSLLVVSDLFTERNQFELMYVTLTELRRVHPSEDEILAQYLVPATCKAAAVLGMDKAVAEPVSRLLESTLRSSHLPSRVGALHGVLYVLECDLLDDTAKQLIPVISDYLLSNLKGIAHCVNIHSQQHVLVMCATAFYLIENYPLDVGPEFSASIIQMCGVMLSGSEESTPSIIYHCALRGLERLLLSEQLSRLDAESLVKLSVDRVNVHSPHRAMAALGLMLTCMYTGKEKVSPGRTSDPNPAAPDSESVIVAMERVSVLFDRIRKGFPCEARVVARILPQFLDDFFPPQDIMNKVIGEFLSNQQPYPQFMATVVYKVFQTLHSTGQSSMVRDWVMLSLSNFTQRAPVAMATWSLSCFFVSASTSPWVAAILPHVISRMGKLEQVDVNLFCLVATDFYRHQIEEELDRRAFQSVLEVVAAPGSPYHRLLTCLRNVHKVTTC

For `CC(C)[C@H](NC(=O)[C@H](CCCNC(=N)N)NC(=O)[C@@H](NC(=O)[C@H](CO)NC(=O)[C@@H]1CSSC[C@H](N)C(=O)N2CCC[C@H]2C(=O)N[C@@H](Cc2c[nH]c3ccccc23)C(=O)N1)[C@@H](C)O)C(=O)O` (H-CPWCSTRV-OH; disulfide 1-4), the result (in assay [1]; in assay [3]; with Saccharomyces cerevisiae) was inactive. Besides, the inhibition result in assay [2] was “Active”. The same compound came in with a percent of animals without neurodegeneration in assay [4] of 26%.

Regarding `CC(C)[C@H](NC(=O)[C@H](CCCNC(=N)N)NC(=O)CNC(=O)[C@H](CO)NC(=O)[C@@H]1CSSC[C@H](N)C(=O)N2CCC[C@H]2C(=O)N[C@@H](Cc2c[nH]c3ccccc23)C(=O)N1)C(=O)O` (H-CPWCSGRV-OH; disulfide 1-4), the inhibition entry in assay [2] is “Active”.

As for `CC(C)C[C@H](NC(=O)[C@H](C)NC(=O)[C@H](C)N)C(=O)N[C@@H](CS)C(=O)N[C@@H](CC(=O)O)C(=O)N1CCC[C@H]1C(=O)N[C@@H](Cc1c[nH]c2ccccc12)C(=O)N[C@@H](Cc1c[nH]c2ccccc12)C(=O)O` (H-AALCDPWW-OH), the inhibition result in assay [4] was “inactive”.

In the case of `CC(C)C[C@@H]1NC(=O)[C@H](C)NC(=O)[C@@H](N)CSSC[C@@H](C(=O)N[C@@H](CC(=O)O)C(=O)N2CCC[C@H]2C(=O)N[C@@H](Cc2c[nH]c3ccccc23)C(=O)N[C@@H](Cc2c[nH]c3ccccc23)C(=O)O)NC1=O` (H-CALCDPWW-OH; disulfide 1-4), the result (in assay [1]; in assay [3]; in the assay on Saccharomyces cerevisiae) was inactive. Moreover, the inhibition entry in assay [2] is “Active”. In assay [4], this compound had a percent of animals without neurodegeneration of 24%.

`CC(C)[C@H](NC(=O)[C@H](CCCNC(=N)N)NC(=O)[C@@H](NC(=O)[C@H](CO)NC(=O)[C@H](CS)NC(=O)[C@H](Cc1c[nH]c2ccccc12)NC(=O)[C@@H]1CCCN1C(=O)[C@H](C)N)[C@@H](C)O)C(=O)O` (H-APWCSTRV-OH): the inhibition entry in assay [4] was “inactive”.

As for `CC(C)[C@H](NC(=O)[C@H](CCCNC(=N)N)NC(=O)[C@H](C)NC(=O)[C@H](CO)NC(=O)[C@@H]1CSSC[C@H](N)C(=O)N2CCC[C@H]2C(=O)N[C@@H](Cc2c[nH]c3ccccc23)C(=O)N1)C(=O)O` (H-CPWCSARV-OH; disulfide 1-4), the inhibition result in assay [2] is “Active”.

The record behind these values is ChEMBL document CHEMBL1212724, “Rapid selection of cyclic peptides that reduce alpha-synuclein toxicity in yeast and animal models” (Nat Chem Biol, 2009).
